Series [1] has as its target T1, Proton-coupled folate transporter (Homo sapiens) (UniProt Q96NT5).
T1 sequence (whole entry): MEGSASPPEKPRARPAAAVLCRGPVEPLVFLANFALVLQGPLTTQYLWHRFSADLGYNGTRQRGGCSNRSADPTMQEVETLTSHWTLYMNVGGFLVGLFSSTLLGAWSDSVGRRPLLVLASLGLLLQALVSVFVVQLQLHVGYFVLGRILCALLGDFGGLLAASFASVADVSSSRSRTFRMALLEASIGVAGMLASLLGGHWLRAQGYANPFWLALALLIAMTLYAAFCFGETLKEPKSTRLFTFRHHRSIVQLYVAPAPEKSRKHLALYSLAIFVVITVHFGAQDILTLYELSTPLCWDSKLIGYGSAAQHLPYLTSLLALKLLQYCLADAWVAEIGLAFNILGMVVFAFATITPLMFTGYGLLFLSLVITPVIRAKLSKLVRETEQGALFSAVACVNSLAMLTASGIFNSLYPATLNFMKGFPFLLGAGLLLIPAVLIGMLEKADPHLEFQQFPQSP
Description: Binding affinity to human PCFT expressed in Chinese hamster R2/PCFT4 cells assessed as intracellular drug level at 0.5 uM at 37 degC at pH 5.5 measured over 5 mins. The class given is cell-based.

Series [2] relates to SK-OV-3. Description: Antitumor activity against human SKOV3 cells expressing RFC/PCFT/FRalpha xenografted in folate-deficient diet fed NCR SCID mouse assessed as log10 of gross cell killing at 16 mg/kg, iv administered every 4 days on day 3, 7, 11 measured twice per week. It counts as functional. A digest of the protocol: (§1)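 Ten-week-old female NCR SCID mice, fed a folate-deficient or standard folate-replete diet, were implanted subcutaneously and bilaterally with SKOV3 tumour fragments. Randomised at 5 mice/group. Dosed intravenously, 0.2 mL per injection, in 5% ethanol/1% Tween-80/0.5% NaHCO3 in water at pH 6.5, on days 3, 7 and 11. Tumours measured twice weekly and mice weighed daily. T/C taken on day 21; growth delay and log cell kill also reported.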
In general terms: Xenograft models place foreign cells or tissue in a host animal.

A further series has as its system KB. Description: Antiproliferative activity against human KB cells expressing FRalpha/PCFT/RFC assessed as cell growth inhibition after 96 hrs by CellTiter-Blue assay. It counts as functional, cell-based. (The colour change of resazurin is a common sign of viable cells or microbes.)
The target in series [3] is T2, Trifunctional purine biosynthetic protein adenosine-3 (Homo sapiens) (UniProt P22102).
T2 sequence (whole entry): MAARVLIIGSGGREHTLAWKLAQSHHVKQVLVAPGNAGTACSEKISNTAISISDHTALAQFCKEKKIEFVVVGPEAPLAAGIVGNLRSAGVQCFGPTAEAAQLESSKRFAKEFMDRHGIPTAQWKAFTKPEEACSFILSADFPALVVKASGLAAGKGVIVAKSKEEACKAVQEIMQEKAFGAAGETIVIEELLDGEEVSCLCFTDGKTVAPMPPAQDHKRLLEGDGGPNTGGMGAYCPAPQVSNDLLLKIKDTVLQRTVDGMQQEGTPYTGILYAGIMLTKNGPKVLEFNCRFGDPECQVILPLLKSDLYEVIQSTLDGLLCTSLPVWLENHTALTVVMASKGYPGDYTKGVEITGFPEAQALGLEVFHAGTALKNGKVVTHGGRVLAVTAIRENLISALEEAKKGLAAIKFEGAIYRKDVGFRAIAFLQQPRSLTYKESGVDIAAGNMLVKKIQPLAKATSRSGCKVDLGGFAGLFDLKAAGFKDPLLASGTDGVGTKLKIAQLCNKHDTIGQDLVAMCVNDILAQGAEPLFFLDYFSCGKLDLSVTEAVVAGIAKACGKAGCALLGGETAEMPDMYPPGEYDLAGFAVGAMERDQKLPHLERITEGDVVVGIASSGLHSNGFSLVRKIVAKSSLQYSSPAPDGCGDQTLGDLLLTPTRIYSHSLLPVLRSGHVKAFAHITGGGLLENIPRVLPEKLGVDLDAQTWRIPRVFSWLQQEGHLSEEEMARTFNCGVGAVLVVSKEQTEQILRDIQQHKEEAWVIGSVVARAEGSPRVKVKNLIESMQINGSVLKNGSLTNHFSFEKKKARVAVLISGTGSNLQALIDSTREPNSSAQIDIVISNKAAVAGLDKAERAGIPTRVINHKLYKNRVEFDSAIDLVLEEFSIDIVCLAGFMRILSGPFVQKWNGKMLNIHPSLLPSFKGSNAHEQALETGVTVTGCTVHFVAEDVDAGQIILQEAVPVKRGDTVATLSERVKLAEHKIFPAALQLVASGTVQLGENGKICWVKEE
Put plainly: Inhibition of GARFTase in human KB cells expressing FRalpha/PCFT/RFC assessed as cell growth inhibition after 96 hrs by CellTiter-Blue assay in presence of thymidine. It counts as cell-based.

Another series relates to Mus musculus. Put plainly: Toxicity in folate-deficient diet fed NCR SCID mouse xenografted with human SKOV3 cells expressing RFC/PCFT/FRalpha assessed as body weight loss at 16 mg/kg, iv administered every 4 days on day 3, 7, 11 relative to control. The class given is organism-based, SK-OV-3. The note with it: in vivo, 96 h. A digest of the protocol:
as §1

In series [4] the target is T1, Proton-coupled folate transporter (Homo sapiens). Put plainly: Binding affinity to human PCFT expressed in Chinese hamster R2/PCFT4 cells assessed as cell growth inhibition after 96 hrs by CellTiter-Blue assay in presence of 200 nM folic acid. The class given is cell-based. Put shortly:
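Human-PCFT-transfected R2 CHO cells, precultured with G418, were plated at ~2500–5000 cells/well across a range of drug concentrations. Medium was folate-free RPMI 1640 (pH 7.2) with 25 nM LCV and 10% dialyzed FBS. Parallel wells received 200 nM folic acid. Incubated up to 96 h, then read with CellTiter Blue fluorescence (ex 560/em 590 nm).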

The subject of another series is RT16. Description: Selectivity ratio of IC50 for human RFC expressed in Chinese hamster PC43-10 cells assessed as cell growth inhibition to IC50 for human FRalpha expressed in Chinese hamster RT16 cells assessed as cell growth inhibition. It counts as cell-based.
For series [5], the target named is Folate receptor alpha (Homo sapiens) (UniProt P15328). Description: Displacement of [3H]-folic acid from human FRalpha expressed in Chinese hamster RT16 cells after 15 mins relative to folic acid. The class given is cell-based. Put shortly: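 Competitive binding to surface folate receptor on RT16 (FRα) or D4 (FRβ) CHO cells. Cells were acid-washed (pH 3.5) to strip bound folate, then incubated in HEPES-buffered saline pH 7.4 with 50 nM [3H]folic acid plus unlabeled ligand (0–1000 nM) for 15 min at 0 °C. Bound label was normalised to protein. Affinity is the inverse molar ratio for 50% displacement, with folic acid set to 1. Mean of 4–10 experiments ±SE.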
For orientation: Displacement assays read how much labelled ligand stays bound in the presence of the test substance.

The test system of another series is D4. Description: Selectivity ratio of IC50 for human RFC expressed in Chinese hamster PC43-10 cells assessed as cell growth inhibition to IC50 for human FRbeta expressed in Chinese hamster D4 cells assessed as cell growth inhibition. It counts as cell-based.
Series [6] has as its system SK-OV-3. Description: Antitumor activity against human SKOV3 cells expressing RFC/PCFT/FRalpha xenografted in folate-deficient diet fed NCR SCID mouse assessed as tumor growth inhibition at 16 mg/kg, iv administered every 4 days on day 3, 7, 11 measured on day 21 relative to control. The class given is functional. Put shortly:
as §1

From ChEMBL document CHEMBL3627626, “6-Substituted Pyrrolo[2,3-d]pyrimidine Thienoyl Regioisomers as Targeted Antifolates for Folate Receptor α and the Proton-Coupled Folate Transporter in Human Tumors” (J Med Chem, 2015) come the findings set out here.

Calls of active or inactive are those of the source. No cut-off for these calls is given here.

Sequence of Folate receptor alpha (Homo sapiens) (P15328 25-234 limits assumed): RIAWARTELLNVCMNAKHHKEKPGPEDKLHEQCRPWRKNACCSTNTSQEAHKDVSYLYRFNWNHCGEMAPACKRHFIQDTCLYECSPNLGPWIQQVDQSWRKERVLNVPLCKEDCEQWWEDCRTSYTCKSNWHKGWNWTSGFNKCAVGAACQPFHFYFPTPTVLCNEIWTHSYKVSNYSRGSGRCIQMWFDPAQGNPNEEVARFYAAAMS

In general, IC50 refers to the concentration that inhibits the measured activity by half. For orientation: T/C means the result in the treated group divided by that in the control group, in per cent. As for `Nc1nc2[nH]c(CCCc3cc(C(=O)N[C@@H](CCC(=O)O)C(=O)O)cs3)cc2c(=O)[nH]1`, the result in series [1] and in series [4] was Active. Besides, the LCK in the series with SK-OV-3 [2] turned out to be 1.9. Also, the IC50 in the series on KB came to 0.09 nM. Besides, the inhibition result in series [3] was “Active”. In addition, the Activity came out at 12.1% in the series on Mus musculus and 60% in [5]. Also, the values for the Ratio IC50 in the series on RT16 and in the series with D4 were 610 and 1890, respectively. Besides, in the series on SK-OV-3 [6], the T/C was 15%.
